Data: ChEMBL document CHEMBL3112446, “Discovery and optimization of a new class of pyruvate kinase inhibitors as potential therapeutics for the treatment of methicillin-resistant Staphylococcus aureus infections” (Bioorg Med Chem, 2014)
In brackets after ≈: the same amount, converted by molar mass. Activity calls are given as the source filed them. No cut-off for these calls is given here.

What was measured:
[1] = tested on: Staphylococcus aureus; assay: Antibacterial activity against Staphylococcus aureus ATCC 29213 by two fold serial dilution method; assay type: functional
[2] = tested on: HEK293; assay: Cytotoxicity against HEK293 cells assessed as cell viability at 1 ug/ml; assay type: cell-based; details: human
[3] = tested on: HEK293; assay: Cytotoxicity against HEK293 cells assessed as cell viability at 100 ug/ml; assay type: cell-based; details: human
[4] = tested on: HEK293; assay: Cytotoxicity against HEK293 cells assessed as cell viability at 10 ug/ml; assay type: cell-based; details: human
[5] = Inhibition of methicillin-resistant Staphylococcus aureus pyruvate kinase; details: read-out: IC50
Summary of the method: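 His-tagged MRSA PK. Compounds diluted in 100% DMSO. IC50 calculated from a triplicate 15-point titration.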

[6] = tested on: Staphylococcus aureus; assay: Inhibition of methicillin-resistant Staphylococcus aureus pyruvate kinase at 1 uM
[7] = tested on: Staphylococcus aureus; assay: Inhibition of methicillin-resistant Staphylococcus aureus pyruvate kinase at 10 uM
Summary of the method: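 His-tagged MRSA PK. Compounds diluted in 100% DMSO. Percent inhibition reported at the highest concentration tested, 10 µM.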

[8] = target: Pyruvate kinase PKM (Homo sapiens) (UniProt P14618); assay: Inhibition human pyruvate kinase M1 at 10 uM
Chain of Pyruvate kinase PKM (Homo sapiens) (P14618 2-531 limits assumed): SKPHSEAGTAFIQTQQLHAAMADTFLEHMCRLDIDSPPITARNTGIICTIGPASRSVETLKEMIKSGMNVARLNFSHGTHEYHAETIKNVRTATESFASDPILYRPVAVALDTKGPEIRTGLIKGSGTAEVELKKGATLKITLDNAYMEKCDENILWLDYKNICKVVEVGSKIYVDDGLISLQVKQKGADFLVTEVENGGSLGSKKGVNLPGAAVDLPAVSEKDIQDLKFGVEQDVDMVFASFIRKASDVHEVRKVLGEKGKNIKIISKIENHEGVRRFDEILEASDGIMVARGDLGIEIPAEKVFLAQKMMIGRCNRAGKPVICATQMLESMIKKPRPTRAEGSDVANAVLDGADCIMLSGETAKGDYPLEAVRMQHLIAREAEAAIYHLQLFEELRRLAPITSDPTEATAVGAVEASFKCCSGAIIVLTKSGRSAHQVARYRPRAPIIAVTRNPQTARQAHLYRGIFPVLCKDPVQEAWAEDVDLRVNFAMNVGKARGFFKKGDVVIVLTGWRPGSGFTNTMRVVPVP
Summary of the method: (§1)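 His-tagged recombinant human PK isoforms were used. Compounds were diluted in 100% DMSO and tested at 10 µM, the highest concentration tested. Values are percent inhibition of enzymatic activity.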

[9] = target: Pyruvate kinase PKLR (Homo sapiens) (UniProt P30613); assay: Inhibition human pyruvate kinase R at 10 uM; summary of the method: as §1
Chain of Pyruvate kinase PKLR (Homo sapiens) (P30613 whole entry, looked up): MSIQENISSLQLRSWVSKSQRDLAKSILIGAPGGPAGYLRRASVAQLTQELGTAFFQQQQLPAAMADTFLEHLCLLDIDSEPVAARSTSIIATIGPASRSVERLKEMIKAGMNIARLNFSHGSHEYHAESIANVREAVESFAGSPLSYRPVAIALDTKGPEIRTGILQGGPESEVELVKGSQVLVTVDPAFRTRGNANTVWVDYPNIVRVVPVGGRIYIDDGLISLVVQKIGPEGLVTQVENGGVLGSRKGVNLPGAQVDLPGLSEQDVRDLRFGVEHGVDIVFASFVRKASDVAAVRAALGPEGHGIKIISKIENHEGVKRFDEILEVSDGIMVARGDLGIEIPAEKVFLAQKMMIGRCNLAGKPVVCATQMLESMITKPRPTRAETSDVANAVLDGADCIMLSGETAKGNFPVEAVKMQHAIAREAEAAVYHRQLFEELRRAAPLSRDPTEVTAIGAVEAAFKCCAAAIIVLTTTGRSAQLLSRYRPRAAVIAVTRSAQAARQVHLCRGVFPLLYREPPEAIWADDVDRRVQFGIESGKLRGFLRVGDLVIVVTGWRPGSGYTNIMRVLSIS

[10] = target: Pyruvate kinase PKLR (Homo sapiens) (UniProt P30613); assay: Inhibition human pyruvate kinase L at 10 uM; summary of the method: as §1
[11] = target: Pyruvate kinase PKM (Homo sapiens) (UniProt P14618); assay: Inhibition human pyruvate kinase M2 at 10 uM; summary of the method: as §1
[12] = tested on: Staphylococcus aureus; assay: Ratio of MIC90 for Staphylococcus aureus ATCC 29213 in presence of efflux inhibitor verapamil to MIC90 for Staphylococcus aureus ATCC 29213 in absence of efflux inhibitor verapamil; assay type: functional
Summary of the method: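 S. aureus ATCC 29213 broth microdilution in 96-well format, run in parallel in CAMHB with and without verapamil (200 mg/L, sub-inhibitory). Compounds were twofold serially diluted in DMSO and added to ~2.5 × 10^5 CFU/ml. Plates were incubated 18–24 h at 37 °C and read at OD600, with inhibitor-only wells subtracted as background. MIC is the lowest concentration giving complete growth inhibition versus compound-free wells, in duplicate or triplicate. The ratio compares the MIC with verapamil to the MIC without.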

[13] = tested on: Staphylococcus aureus; assay: Antibacterial activity against Staphylococcus aureus ATCC 29213 by two fold serial dilution method in presence of efflux inhibitor verapamil; assay type: functional
Summary of the method: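 S. aureus ATCC29213, 96-well twofold broth microdilution in CAMHB with verapamil 200 mg/L (sub-inhibitory) versus plain CAMHB. Incubated 18–24 h at 37 °C, OD600 read, compound-plus-medium background subtracted. MIC is the lowest concentration giving complete growth inhibition relative to compound-free wells.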

[14] = tested on: Staphylococcus aureus; assay: Antibacterial activity against Staphylococcus aureus […]; assay type: functional
[15] = tested on: Staphylococcus aureus; assay: Antibacterial activity against Staphylococcus aureus MRSA252; assay type: functional
[16] = tested on: Staphylococcus aureus; assay: Bactericidal activity against Staphylococcus aureus harboring LAC Dpyk::ErmR mutant at 1.6 uM after 8 to 24 hrs; assay type: functional, organism-based
Summary of the method: (§2)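 S. aureus LAC pyk::ErmR (pyk replaced by an ErmR cassette) and WT overnight cultures were washed twice in PBS and diluted to OD600 0.1 (~2.5 × 10^7 cfu/ml). Media were pre-warmed (37 °C) BHI or TSB without glucose plus 1% sodium pyruvate (TSB-G+P), ±1.6 µM inhibitor. Cultures grew at 37 °C, 250 rpm. Viable counts were taken by dilution plating on glucose-free TSA plus 1% pyruvate at 0, 8 and 24 h.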

[17] = tested on: Staphylococcus aureus; assay: Bacteriostatic activity against Staphylococcus aureus harboring LAC Dpyk::ErmR mutant in Brain-Heart infusion broth medium at 1.6 uM after 8 to 24 hrs; assay type: functional, organism-based; summary of the method: as §2
[18] = tested on: Staphylococcus aureus; assay: Antibacterial activity against methicillin-resistant Staphylococcus aureus MW2 by two fold serial dilution method; assay type: functional
[19] = tested on: Staphylococcus aureus; assay: Bacteriostatic activity against Staphylococcus aureus harboring LAC Dpyk::ErmR mutant in TSB-G+P medium at 1.6 uM after 8 to 24 hrs; assay type: functional, organism-based; summary of the method: as §2
[20] = tested on: Staphylococcus aureus; assay: Bacteriostatic activity against wild type Staphylococcus aureus at 1.6 uM after 8 to 24 hrs; assay type: functional, organism-based
Summary of the method: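 Washed overnight cultures were diluted to OD600 = 0.1 (~2.5 × 10^7 cfu/ml) in pre-warmed medium, either BHI or glucose-free TSB with 1% sodium pyruvate, ±1.6 µM compound. Grown at 37 °C with shaking at 250 rpm. Viable counts by dilution plating on glucose-free TSA with 1% pyruvate at 0, 8 and 24 h.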

Row | Structure (SMILES) | MIC>98 [1] [µg/mL] | Cell viability [2] [%] | Cell viability [3] [%] | Cell viability [4] [%] | IC50 [5] [nM] | inhibition [7] [%] | inhibition [8] [%] | inhibition [9] [%] | inhibition [10] [%] | inhibition [11] [%] | further results
1 | COc1ccc2[nH]c(-c3cc4ccc(Br)cc4[nH]3)cc2c1 | >64 | 107 | 72 | 88 | 2.5 |  |  |  |  |  | 
2 | Brc1ccc2[nH]c(-c3cc4ccccc4s3)cc2c1 | >64 |  |  |  |  |  |  |  |  |  | inhibition [6]: 42%
3 | Brc1ccc2cc(-c3ccc(-c4cc5ccc(Br)cc5[nH]4)cc3)[nH]c2c1 | >64 |  |  |  |  |  |  |  |  |  | inhibition [6]: 54%
4 | Brc1ccc2cc(/C=C/c3cc4ccccc4[nH]3)[nH]c2c1 | >64 | 107 | 115 | 114 | 4.5 | 93.4 | 16.1 | 23.8 | 12.9 | -0.9 | 
5 | Brc1ccc2cc(CCc3cc4ccc(Br)cc4[nH]3)[nH]c2c1 | >64 | 104 | 85 | 92 | 6.5 | 93.4 | 9.9 | 24.1 | 9.7 | 1.3 | 
6 | COCn1c(-c2cc3ccc(Br)cc3[nH]2)cc2cc(Br)ccc21 | >64 | 123 | 73 | 102 | 1.9 |  |  |  |  |  | 
7 | Brc1ccc2cc(-c3cc4ccccc4o3)[nH]c2c1 | >64 |  |  |  | 108 | 95.9 | 5.3 | -5.5 | -6 | 0.4 | 
8 | Brc1ccc2cc(-c3cc4cc(Br)c(Br)cc4[nH]3)[nH]c2c1 | 0.5 (≈ 1.07 µM) | 102 | 63 | 71 | 1.5 | 94.1 | 8.6 | 33.4 | 23.7 | 15.8 | 
9 | Brc1ccc2cc(-c3cc4ccc(Br)cc4[nH]3)[nH]c2c1 |  | 103 | 118 | 106 | 7 | 84.9 | 10.3 | 18.3 | 7.9 | 0.1 | Ratio [12]: 32; MIC [13]: 0.5 µg/mL
10 | COc1cc(-c2cc3ccccc3[nH]2)ccc1-c1cc2ccc(Br)cc2[nH]1 | >64 |  |  |  | 2.1 | 62.2 | 7.3 | 13.5 | 4.3 | 14.6 | 
11 | O=C1NC[C@@H](c2c[nH]c3cc(Br)ccc23)N[C@H]1c1c[nH]c2cc(Br)ccc12 (relative stereo) [CIS-3,4-DIHYDROHAMACANTHIN B] |  |  |  |  | 16 |  |  |  |  |  | MIC [14]: 12.5 µg/mL (≈ 25.6 µM); MIC [15]: 12.5 µg/mL (≈ 25.6 µM)
12 | O=[N+]([O-])c1cc(-c2cc3ccccc3[nH]2)ccc1-c1cc2ccc(Br)cc2[nH]1 | 2 (≈ 4.63 µM) |  |  |  | 1.8 | 86.2 | 9.5 | 0 | -8.9 | 6.8 | 
13 | Brc1ccc2cc(-c3ccc(-c4cc5ccc(Br)cc5[nH]4)s3)[nH]c2c1 | >64 |  |  |  |  |  |  |  |  |  | inhibition [6]: 28%
14 | Brc1cc2cc(-c3cc4cc(Br)c(Br)cc4[nH]3)[nH]c2cc1Br |  |  |  |  | 2 | 97.6 | 11.1 | 20.7 | 8.2 | 2.3 | Ratio [12]: 4; MIC [13]: 16 µg/mL
15 | Clc1ccc2[nH]c(-c3cc4ccc(Br)cc4[nH]3)cc2c1 |  |  |  |  | 2 |  |  |  |  |  | Activity [16]: inactive; Activity [17]: Active; MIC [18]: 0.5 µg/mL (≈ 1.45 µM); Activity [19]: inactive; MIC [13]: 0.5 µg/mL; Activity [20]: Active
16 | Fc1ccc2[nH]c(-c3cc4ccc(Br)cc4[nH]3)cc2c1 |  |  |  |  | 2.8 |  |  |  |  |  | MIC [18]: 0.5 µg/mL (≈ 1.52 µM)
17 | Brc1ccc2c(c1)cc(-c1cc3ccc(Br)cc3[nH]1)n2CCN1CCOCC1 | >64 |  |  |  | 1.2 | 101 | 13.1 | 50.7 | 32.1 | 3.5 | 
18 | Brc1ccc2[nH]c(-c3cc4ccc(Br)cc4[nH]3)cc2c1 |  |  |  |  | 2.2 | 97.8 | 6.9 | 13.6 | 6.1 | 8.7 | MIC [18]: 0.5 µg/mL (≈ 1.28 µM)
